# Source: PubChem (several laboratories)
# SENP7 block: SENP7 protease inhibition; recombinant SENP7, Z-RLRGG-aminoluciferin luminescence, 40 min; inhibition, % at 5 µM; 330,000 compounds, 1.5% hits;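 active = inhibition above about 50% at the single test dose, limit read from the data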
# Target sequence (Q9BQF6 706-1050 limits assumed): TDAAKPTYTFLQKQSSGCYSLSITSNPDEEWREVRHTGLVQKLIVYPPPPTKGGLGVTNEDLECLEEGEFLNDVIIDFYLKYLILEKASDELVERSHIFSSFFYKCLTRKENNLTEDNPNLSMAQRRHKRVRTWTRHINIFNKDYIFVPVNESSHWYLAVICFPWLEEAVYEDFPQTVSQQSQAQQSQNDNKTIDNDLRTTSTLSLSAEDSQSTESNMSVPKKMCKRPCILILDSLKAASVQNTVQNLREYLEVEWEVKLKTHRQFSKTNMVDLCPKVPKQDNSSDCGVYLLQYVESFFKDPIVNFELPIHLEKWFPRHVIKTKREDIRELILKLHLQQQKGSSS
# SENP6 inh: blocks the human protease SENP6 | 330,000 compounds, 1.8% hits | AID 2599 | Recombinant SENP6 catalytic domain, aminoluciferin luminescence | inhibition, % at 10 µM;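 active = inhibition above about 50% at the single tested dose, limit read from the data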
# SENP8 block-1: blocks the human protease SENP8 | Q96LD8 | 330,000 compounds, 1.2% hits | purified SENP8, Z-RLRGG-aminoluciferin cleavage, luminescence | inhibition, % at 10 µM; in the data active = inhibition above about 50%
# Target sequence (Q96LD8 whole entry, looked up): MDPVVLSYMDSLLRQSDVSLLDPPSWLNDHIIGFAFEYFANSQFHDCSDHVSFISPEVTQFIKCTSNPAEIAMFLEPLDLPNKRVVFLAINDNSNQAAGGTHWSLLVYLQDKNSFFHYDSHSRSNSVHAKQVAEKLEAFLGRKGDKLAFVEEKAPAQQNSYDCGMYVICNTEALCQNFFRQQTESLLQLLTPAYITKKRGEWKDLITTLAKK
# SENP1 inh: inhibitors of human SENP1 SUMO protease catalytic domain; Q9P0U3; recombinant SENP1 catalytic domain, CyPet-SUMO1-YPet FRET cleavage; inhibition, % at 10 µM; 360,000 compounds, 0.21% hits; AID 624204;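 active = inhibition at least 30% at 10 µM, raw YFP signal under a set limit, fluorescence ratio 0.5 to 1.5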
#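 System: Recombinant human SENP1 catalytic domain, His6-tagged | Incubation: Enzyme reaction for 50 min at room temperature, dark | Medium: Tris pH 8 with BME, BSA, NP40 and catalase | Also added: 25 nM SUMO1 FRET substrate | Compound: 10 µM single point, 0.5% DMSO | Measured by: FRET fluorescence in CFP and YFP emission channels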
# Platelet DG rel: platelet dense granule release activity; human platelet-rich plasma, SFLLRN dense granule ATP release, luminescence; inhibition, %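 (compounds screened at 7.5 µM in platelet-rich plasma)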; 300,000 compounds, 0.22% hits;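 active = mean replicate score, as percent of positive control, at or above 50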
# SENP8 block-2: inhibitors of human SENP8 protease; inhibition, % at 20 µM; 360,000 compounds, 0.64% hits; recombinant SENP8, Nedd8 substrate fluorescence; Q96LD8; in the data active = inhibition mostly above about 40%, no sharp cut-off; inactive = mostly below about 27%
# SENP8 conf: human SENP8 inhibition, confirmed; 6,200 compounds, 40% hits; inhibition, % at 12.5 µM; Recombinant SENP8, Z-RLRGG-aminoluciferin luminescence, 60 min; shares compounds with SENP7 block;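 active = mean inhibition across replicates above about 50%, limit read from the data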
# SENP6 conf: confirmation of human SENP6 protease inhibitors | shares compounds with SENP7 block | recombinant SENP6, Z-RLRGG-aminoluciferin luminescence | inhibition, % at 12.5 µM | 6,200 compounds, 58% hits | AID 488915
# SENP7 confirm: human SENP7 inhibition, confirmed; shares compounds with SENP7 block; recombinant SENP7, Z-RLRGG-aminoluciferin luminescence, 40 min; inhibition, % at 12.5 µM; 6,200 compounds, 69% hits
# Casp3 select: inhibits human caspase-3 in SENP selectivity test | shares compounds with SENP7 block | purified caspase-3, Z-DEVD-aminoluciferin luminescence, 60 min | inhibition, % at 12.5 µM | 6,200 compounds, 60% hits | AID 488918;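 active = mean inhibition above about 50%, limit read from the data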
# SENP luc ctr: luminescence interference (SENP counter-screen). shares compounds with SENP7 block. Pre-incubated SENP8/Z-RLRGG-aminoluciferin, luciferase luminescence interference. inhibition, % at 12.5 µM. 6,200 compounds, 39% hits;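 active = mean inhibition above about 50% when retested at one dose, limit read from the data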
# Hits are given with their value; i = inactive; nt = no result given. Sampled rows, rich in hits. Any-hit rate of the full collection: about 2.6%.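 Rule for the calls, unless noted: active = mean inhibition above about 50% in the one-dose retest (limit read from the data); inactive = the rest.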
SMILES,SENP7 block,SENP6 inh,SENP8 block-1,SENP1 inh,Platelet DG rel,SENP8 block-2,others
C=CCNC1=C(Cl)C(=O)c2ccccc2C1=O,i,59,i,i,i,72,SENP8 conf=i;SENP6 conf=50;SENP7 confirm=i;Casp3 select=i;SENP luc ctr=i
Cc1ccc(NC(=O)c2cc(-c3ccc(C)c(C)c3O)n[nH]2)cc1C,i,i,i,i,i,i,
CC(=O)c1ccc(N=Nc2ccc(C)cc2)cc1,87,85,82,i,i,i,SENP8 conf=61;SENP6 conf=62;SENP7 confirm=79;Casp3 select=68;SENP luc ctr=i
Cc1nc(NC(=O)c2ccc(Br)o2)sc1C,81,86,63,i,i,i,SENP8 conf=73;SENP6 conf=78;SENP7 confirm=95;Casp3 select=89;SENP luc ctr=i
CCn1cc(CCCC(=O)NCc2cccc(OC)c2)c2ccccc21,i,i,i,i,i,i,
O=C(O)C1CCN(Cc2ccccn2)CC1,i,82.9,i,i,i,i,SENP8 conf=i;SENP6 conf=i;SENP7 confirm=i;Casp3 select=i;SENP luc ctr=i
Cc1ccc2oc(C(=O)NCCCN3CCOCC3)c(C)c2c1,i,i,i,i,i,i,
CCCN1C=CC(=C2C(=O)c3ccccc3C2=O)C=C1,93.2,94.6,89.8,i,63.8,i,SENP8 conf=93.3;SENP6 conf=97.9;SENP7 confirm=101.6;Casp3 select=98.1;SENP luc ctr=60.1
COc1ccc(C2=NN(CN3C(=O)C(=O)c4ccccc43)C(c3ccc(Br)cc3)C2)cc1 (stereo not drawn),81,i,i,i,i,i,SENP8 conf=i;SENP6 conf=i;SENP7 confirm=i;Casp3 select=i;SENP luc ctr=i
O=C(Nc1ccccc1)Nc1cccc(Cl)c1,55.4,59.7,i,i,i,i,SENP8 conf=58.3;SENP6 conf=58.5;SENP7 confirm=85.9;Casp3 select=i;SENP luc ctr=70.7
CC(/C=N/Nc1nnc2c(n1)[nH]c1ccccc12)=C\c1ccco1,82.8,i,i,i,i,i,SENP8 conf=i;SENP6 conf=i;SENP7 confirm=i;Casp3 select=i;SENP luc ctr=i
COc1cc(NC(=O)c2ccc(NC3=NC4CS(=O)(=O)CC4S3)cc2)cc(OC)c1OC (stereo not drawn),i,i,i,i,i,i,
OC(Cc1ccccc1Br)c1ncc(-c2cccc(C(F)(F)F)c2)[nH]1 (stereo not drawn),nt,nt,nt,i,nt,i,
C/C(NCCc1ccccc1)=C1/CCOC1=O,nt,nt,nt,i,nt,i,
O=C(Nc1nnc(S(=O)(=O)N2CCCC2)s1)c1cccc([N+](=O)[O-])c1,i,52,i,i,i,i,SENP8 conf=i;SENP6 conf=i;SENP7 confirm=i;Casp3 select=i;SENP luc ctr=i
O=C(CSc1nnc(CNC(=O)c2cccs2)o1)Nc1ccccc1F,i,i,i,i,i,i,
CSc1ccccc1-c1nnc(-c2ccccc2)o1,82.8,84.1,74.3,i,i,i,SENP8 conf=66.5;SENP6 conf=80.6;SENP7 confirm=95.5;Casp3 select=77.8;SENP luc ctr=61.6
CCCCn1nnnc1C1(C)CCC(=O)N1CC(F)(F)F (stereo not drawn),nt,nt,nt,i,nt,i,
CC(NC(=O)COc1ccc(/C=N/NC(=O)CO)cc1)c1ccccc1 (stereo not drawn),i,i,i,i,i,i,
COc1ccc(-c2nc(CN3CCC(C(=O)N4CCOCC4)CC3)c(C)o2)cc1C,i,i,i,i,i,i,
COc1ccc(NCc2ccc([N+](=O)[O-])s2)cc1,i,i,i,i,i,i,
Clc1ccc(-c2cc(-c3ccccc3)on2)cc1,58,i,i,i,nt,i,SENP8 conf=i;SENP6 conf=i;SENP7 confirm=i;Casp3 select=i;SENP luc ctr=i
COCCN1Cc2cccc(C(=O)NC(C)CCc3ccco3)c2C1=O (stereo not drawn),i,i,i,i,i,i,
COC(=O)CCCC1=CC2=CC(=O)C(C)(OC(=O)c3cccs3)C(=O)C2=CN1Cc1ccccc1 (stereo not drawn),i,i,i,i,i,i,
CCC(C)NC(=O)C1CCN(C(=O)N(C)C)CC1 (stereo not drawn),102,i,i,i,i,i,SENP8 conf=i;SENP6 conf=i;SENP7 confirm=i;Casp3 select=i;SENP luc ctr=i
SMILES,SENP7 block,SENP6 inh,SENP8 block-1,SENP1 inh,Platelet DG rel,SENP8 block-2,others
C(#CC1CCCC1)c1ccc2c(c1)COc1c3ccccc3nn1-2,i,i,i,i,i,i,
Cc1cc2ncc(-c3cccc(Cl)c3)cn2n1,i,i,i,i,i,i,
Cc1nc2ccc(C(=O)N(C)Cc3ccccc3)cn2c1N(C)C(=O)CCc1ccccc1,nt,nt,nt,i,nt,i,
COc1ccc(/C=C(/NC(=O)c2ccco2)C(=O)N2CCOCC2)cc1,i,i,i,i,i,i,
COc1cc2cccc(OC)c(=O)c2c(O)c1OC,i,i,i,i,i,i,
CCCCCc1nnc(NC(=O)NS(=O)(=O)c2ccc(C)cc2)s1,i,i,i,i,i,i,
CC(C)c1ccc2oc(-c3cc(N)ccc3O)nc2c1,86,94,91,i,i,i,SENP8 conf=i;SENP6 conf=91;SENP7 confirm=94;Casp3 select=70;SENP luc ctr=i
C=COC(=O)CSc1nc(-c2cccs2)ccc1C#N,i,57,i,i,nt,i,SENP8 conf=i;SENP6 conf=70;SENP7 confirm=i;Casp3 select=i;SENP luc ctr=i
Cc1ccc(S(=O)(=O)Nc2nc3ccccc3nc2N2CCN(c3ccccc3F)CC2)cc1,i,i,i,i,i,i,
O=C(Cc1cccs1)Nc1ccccc1C(=O)O,i,63,i,i,i,i,SENP8 conf=52;SENP6 conf=50;SENP7 confirm=84;Casp3 select=88;SENP luc ctr=71
Cc1ccc(-n2nc3c(n2)/C(=N/O)CC/C3=N\O)cc1,78.5,i,65.9,i,i,i,SENP8 conf=i;SENP6 conf=i;SENP7 confirm=i;Casp3 select=i;SENP luc ctr=i
O=C(Nc1ccccc1)Nc1cccn(Cc2c(F)cccc2Cl)c1=O,i,58,55,i,i,i,SENP8 conf=i;SENP6 conf=i;SENP7 confirm=92;Casp3 select=50;SENP luc ctr=i
COc1ccc(N2CCN(S(=O)(=O)CCNC(=O)/C=C/c3ccccc3)CC2)cc1,i,i,i,i,i,i,
Cc1ccc(S(=O)(=O)N2CCN(C(=O)CSCc3ccc(C(C)C)cc3)CC2)cc1,i,i,i,i,nt,i,
CCCSc1nn2c(=O)c3ccccc3nc2s1,i,64,i,i,i,i,SENP8 conf=67;SENP6 conf=65;SENP7 confirm=89;Casp3 select=83;SENP luc ctr=65
Cc1cc(C(=O)N/N=C2\CC(=O)c3ccccc32)c(C)n1-c1ccccc1,i,i,54,i,i,i,SENP8 conf=i;SENP6 conf=i;SENP7 confirm=i;Casp3 select=i;SENP luc ctr=i
CC(C)(C)c1ccc(C(=O)Nc2ccc([N+](=O)[O-])cn2)cc1,i,i,i,i,i,i,
Cc1c(C(=O)O)cccc1-c1ccc(/C=C2\SC(=O)NC2=O)o1,91,98,98,i,i,i,SENP8 conf=99;SENP6 conf=100;SENP7 confirm=103;Casp3 select=97;SENP luc ctr=97
CC1=Nc2ccccc2N=C(NC(=O)c2ccccc2)C1c1ccc(Cl)cc1 (stereo not drawn),i,i,i,i,i,i,
COC(=O)C1=C(C)N(c2ccc(Cl)c(Cl)c2)C(=O)C1,i,i,i,i,i,i,
Cc1cc(C)nc(N(C#N)Cc2ccccc2C)n1,96,i,i,i,i,i,SENP8 conf=i;SENP6 conf=i;SENP7 confirm=i;Casp3 select=i;SENP luc ctr=i
COc1ccc(-c2nnc(-c3ccccc3)o2)cc1OC,63.7,58.4,i,i,i,i,SENP8 conf=i;SENP6 conf=i;SENP7 confirm=83.7;Casp3 select=76.5;SENP luc ctr=68.0
